Assay results as given in ChEMBL document CHEMBL4837261, “Optimization of TopoIV Potency, ADMET Properties, and hERG Inhibition of 5-Amino-1,3-dioxane-Linked Novel Bacterial Topoisomerase Inhibitors: Identification of a Lead with In Vivo Efficacy against MRSA” (J Med Chem, 2021).
Values after ≈ are worked out from the molar mass of the structure shown.

Key:
[1] = molecular target: Nav1.5 (late current) (Homo sapiens, UniProt Q14524); experiment: Inhibition of recombinant human Nav1.5 late expressed in human HEK293 cells at 100 uM in presence of ATXII by automated Qpatch clamp assay relative to contro; type: ADME, cell-based; conditions: HEK293 cells expressing recombinant human Nav1.5
[2] = AUClast in ICR (CD-1) mouse at 50 mg/kg, po measured up to 1440 mins by LC-MS/MS analysis; type: ADME, organism-based; design: route oral, dose 50 mg/kg, time <=1440; conditions: in vivo
Method in brief: (§1)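 Male ICR (CD-1) mice, 22 ± 2 g, given the free base in DMSO/Solutol HS-15/0.9% NaCl (5/5/90, v/v/v), IV at 10 mg/kg or PO at 50 mg/kg; 24 mice per route, three per timepoint. Plasma was taken by cardiac puncture at 3–1440 min (IV) or 10–1440 min (PO), measured by LC-MS/MS, and parameters were derived by noncompartmental analysis.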

[3] = molecular target: Topoisomerase IV (Staphylococcus aureus, UniProt P0C1S7+P0C1U9); experiment: Inhibition of Staphylococcus aureus topoisomerase IV decatenation activity using kDNA as substrate by ethidium bromide/bromophenol blue staining based agarose gel electrophoresis analysis; type: protein-complex assay
[4] = molecular target: hERG (KCNH2) (Homo sapiens, UniProt Q12809); experiment: Inhibition of recombinant human ERG expressed in CHO-K1 cells at 100 uM at -80 mV holding potential tail current by automated Qpatch clamp assay relative to control; type: ADME, cell-based; conditions: CHO-K1 cells expressing recombinant human ERG
[5] = tested on: Staphylococcus aureus; experiment: Antibacterial activity against Staphylococcus aureus ATCC 29213 by CLSI method; type: functional
[6] = molecular target: Kv4.3 (KCND3) (Homo sapiens, UniProt Q9UK17); experiment: Inhibition of recombinant human Kv4.3 expressed in human HEK293 cells at 100 uM measured at end current by automated Qpatch clamp assay relative to control; type: ADME, cell-based; conditions: HEK293 cells expressing recombinant human Kv4.3
Chain of Kv4.3 (KCND3) (Q9UK17 whole entry): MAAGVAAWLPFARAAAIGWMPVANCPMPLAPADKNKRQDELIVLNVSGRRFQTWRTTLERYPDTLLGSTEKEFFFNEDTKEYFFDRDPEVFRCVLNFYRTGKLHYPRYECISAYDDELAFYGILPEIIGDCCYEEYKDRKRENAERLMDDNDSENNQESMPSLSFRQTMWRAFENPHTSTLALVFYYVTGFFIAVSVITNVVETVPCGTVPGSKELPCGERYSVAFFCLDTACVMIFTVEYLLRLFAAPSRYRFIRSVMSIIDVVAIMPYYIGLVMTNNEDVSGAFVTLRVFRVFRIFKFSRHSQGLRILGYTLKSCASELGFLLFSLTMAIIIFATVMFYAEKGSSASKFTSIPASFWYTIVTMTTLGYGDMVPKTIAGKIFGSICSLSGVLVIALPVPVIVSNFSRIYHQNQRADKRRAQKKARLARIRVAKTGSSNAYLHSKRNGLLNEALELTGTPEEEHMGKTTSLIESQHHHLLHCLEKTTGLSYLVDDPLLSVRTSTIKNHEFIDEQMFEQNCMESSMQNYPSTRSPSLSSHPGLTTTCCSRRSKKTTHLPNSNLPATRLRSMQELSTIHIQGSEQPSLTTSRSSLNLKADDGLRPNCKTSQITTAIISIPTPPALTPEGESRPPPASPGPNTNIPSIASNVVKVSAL

[7] = Growth inhibition of human K/VP.5 cells incubated for 48 hrs by NBTI cell counting analysis; type: functional; conditions: K562, 48 h
[8] = molecular target: CYP2C19 (Homo sapiens, UniProt P33261); experiment: Inhibition of CYP2C19 (unknown origin) at 10 uM relative to control; type: ADME
[9] = molecular target: T1, DNA gyrase (Staphylococcus aureus) (UniProt P0A0K8+P20831); experiment: Inhibition of Staphylococcus aureus DNA Gyrase assessed as reduction in supercoiling pBR322 DNA by measuring induction of single strand breaks by ethidium bromide staining based agarose gel electrophoresis; type: protein-complex assay; conditions: dose 1-100 µM
T1 sequence (P0A0K8 2-644 limits assumed): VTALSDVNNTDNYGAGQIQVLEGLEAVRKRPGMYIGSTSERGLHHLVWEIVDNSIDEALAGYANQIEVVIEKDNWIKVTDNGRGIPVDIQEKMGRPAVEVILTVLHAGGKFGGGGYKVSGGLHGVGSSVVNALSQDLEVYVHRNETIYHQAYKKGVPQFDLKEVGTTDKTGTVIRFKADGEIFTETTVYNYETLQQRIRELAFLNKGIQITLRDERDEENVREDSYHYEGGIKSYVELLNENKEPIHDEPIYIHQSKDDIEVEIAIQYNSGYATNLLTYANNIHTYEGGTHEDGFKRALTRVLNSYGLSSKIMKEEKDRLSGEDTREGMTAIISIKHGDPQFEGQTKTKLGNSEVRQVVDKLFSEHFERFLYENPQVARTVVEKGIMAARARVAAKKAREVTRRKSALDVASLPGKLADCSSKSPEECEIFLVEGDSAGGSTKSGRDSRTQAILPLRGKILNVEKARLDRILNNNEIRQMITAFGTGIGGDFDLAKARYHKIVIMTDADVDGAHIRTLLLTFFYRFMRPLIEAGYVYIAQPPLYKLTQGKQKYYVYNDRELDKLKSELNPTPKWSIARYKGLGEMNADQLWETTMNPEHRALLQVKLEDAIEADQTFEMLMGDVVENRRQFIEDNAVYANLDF
T1 sequence (P20831 whole entry partner): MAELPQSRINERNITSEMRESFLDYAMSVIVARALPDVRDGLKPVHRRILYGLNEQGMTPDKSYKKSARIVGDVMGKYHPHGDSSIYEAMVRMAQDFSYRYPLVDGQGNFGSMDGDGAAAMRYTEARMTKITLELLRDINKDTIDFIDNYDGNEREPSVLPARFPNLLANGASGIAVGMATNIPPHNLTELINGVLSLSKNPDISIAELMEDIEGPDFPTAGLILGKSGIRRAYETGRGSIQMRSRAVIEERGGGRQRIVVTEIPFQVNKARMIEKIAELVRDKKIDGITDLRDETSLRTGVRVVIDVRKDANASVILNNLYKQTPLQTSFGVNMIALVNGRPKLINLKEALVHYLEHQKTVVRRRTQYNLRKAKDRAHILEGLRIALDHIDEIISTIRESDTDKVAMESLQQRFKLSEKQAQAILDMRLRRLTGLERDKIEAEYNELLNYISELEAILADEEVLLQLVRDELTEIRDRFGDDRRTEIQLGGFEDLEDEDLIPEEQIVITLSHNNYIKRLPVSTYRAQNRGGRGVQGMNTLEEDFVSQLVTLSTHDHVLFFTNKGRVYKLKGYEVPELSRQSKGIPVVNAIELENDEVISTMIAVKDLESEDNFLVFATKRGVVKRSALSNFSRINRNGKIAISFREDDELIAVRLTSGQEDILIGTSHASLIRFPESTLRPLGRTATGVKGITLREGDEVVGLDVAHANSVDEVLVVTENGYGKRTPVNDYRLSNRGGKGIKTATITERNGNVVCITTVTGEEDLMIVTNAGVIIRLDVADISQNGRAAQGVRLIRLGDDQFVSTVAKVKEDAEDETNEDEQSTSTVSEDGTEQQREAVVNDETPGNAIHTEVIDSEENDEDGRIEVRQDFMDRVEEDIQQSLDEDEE
Method in brief: (§2)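 Gyrase-mediated cleavage of negatively supercoiled pBR322 ran for 30 min at 37 °C with compound at 0.5–200 μM. Single- and double-strand break products were quantified from gel lane fluorescence, corrected for differential emission of supercoiled versus linear DNA.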

[10] = molecular target: DNA gyrase (Staphylococcus aureus, UniProt P0A0K8+P20831); experiment: Inhibition of Staphylococcus aureus Gyrase supercoiling activity assessed as reduction in supercoiling pBR322 DNA by measuring relaxation by bromophenol blue staining based TAE gel method; type: protein-complex assay
Chain of DNA gyrase (P0A0K8 whole entry): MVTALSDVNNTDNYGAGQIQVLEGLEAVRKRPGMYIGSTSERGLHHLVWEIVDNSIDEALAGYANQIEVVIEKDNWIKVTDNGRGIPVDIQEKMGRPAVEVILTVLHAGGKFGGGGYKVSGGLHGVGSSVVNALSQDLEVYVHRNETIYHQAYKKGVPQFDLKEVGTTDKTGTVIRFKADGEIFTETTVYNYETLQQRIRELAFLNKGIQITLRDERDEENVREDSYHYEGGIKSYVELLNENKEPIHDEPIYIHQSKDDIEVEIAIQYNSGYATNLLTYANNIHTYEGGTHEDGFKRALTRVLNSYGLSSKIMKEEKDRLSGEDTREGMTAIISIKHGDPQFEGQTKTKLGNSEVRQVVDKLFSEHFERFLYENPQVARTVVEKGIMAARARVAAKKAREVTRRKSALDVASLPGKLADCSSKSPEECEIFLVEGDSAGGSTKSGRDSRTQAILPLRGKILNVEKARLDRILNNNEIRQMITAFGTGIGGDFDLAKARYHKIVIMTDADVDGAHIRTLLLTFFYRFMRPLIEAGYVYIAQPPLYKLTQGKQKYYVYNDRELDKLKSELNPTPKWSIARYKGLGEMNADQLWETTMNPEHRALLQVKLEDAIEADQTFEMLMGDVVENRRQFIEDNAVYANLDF
Chain of DNA gyrase (P20831 whole entry): as the sequence (P20831 whole entry partner) above

[11] = molecular target: Sodium channel protein type 5 subunit alpha (Homo sapiens, UniProt Q14524); experiment: Activation of recombinant human Nav1.5 late expressed in human HEK293 cells assessed as activation of late current at 100 uM by automated Qpatch clamp assay relative to control; type: ADME, cell-based; conditions: hek293, 100 µM
[12] = tested on: Enterobacter cloacae; experiment: Antibacterial activity against Enterobacter cloacae isolates by CLSI method; type: functional
[13] = molecular target: 5-hydroxytryptamine receptor 2B (Homo sapiens) (UniProt P41595); experiment: Displacement of [3H]Lysergic acid diethylamide from human recombinant 5HT2B receptor expressed in CHO-K1 cells at 100 uM by radioligand binding assay; type: cell-based
[14] = molecular target: Cytochrome P450 1A2 (Homo sapiens, UniProt P05177); experiment: Inhibition of CYP1A2 (unknown origin); type: ADME
[15] = molecular target: Cytochrome P450 2C19 (Homo sapiens, UniProt P33261); experiment: Inhibition of CYP2C19 (unknown origin); type: ADME
[16] = Cmax in ICR (CD-1) mouse at 50 mg/kg, po measured up to 1440 mins by LC-MS/MS analysis; type: ADME, organism-based; design: route oral, dose 50 mg/kg, time <=1440; conditions: in vivo; method in brief: as §1
[17] = molecular target: CYP2C9 (Homo sapiens, UniProt P11712); experiment: Inhibition of CYP2C9 (unknown origin) at 10 uM relative to control; type: ADME
Chain of CYP2C9 (P11712 whole entry): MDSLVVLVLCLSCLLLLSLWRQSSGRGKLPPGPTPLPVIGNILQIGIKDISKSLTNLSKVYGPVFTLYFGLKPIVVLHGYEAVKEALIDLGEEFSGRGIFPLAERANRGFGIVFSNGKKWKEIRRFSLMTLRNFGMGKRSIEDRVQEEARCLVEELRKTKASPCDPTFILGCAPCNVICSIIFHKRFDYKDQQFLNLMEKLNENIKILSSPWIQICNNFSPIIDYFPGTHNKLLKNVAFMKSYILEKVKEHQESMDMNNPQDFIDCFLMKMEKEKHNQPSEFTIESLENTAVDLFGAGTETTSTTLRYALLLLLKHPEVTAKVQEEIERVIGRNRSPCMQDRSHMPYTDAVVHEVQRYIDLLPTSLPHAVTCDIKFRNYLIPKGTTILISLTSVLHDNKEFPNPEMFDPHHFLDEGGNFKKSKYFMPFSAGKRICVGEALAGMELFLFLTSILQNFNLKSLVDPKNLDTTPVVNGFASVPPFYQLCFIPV

[18] = molecular target: KCNQ1 (Homo sapiens, UniProt P51787); experiment: Inhibition of recombinant human KCNQ1 expressed in CHO-K1 cells at 100 uM by automated Qpatch clamp assay relative to control; type: ADME, cell-based; conditions: CHO-K1 cells expressing recombinant human KCNQ1
[19] = molecular target: Cytochrome P450 2D6 (Homo sapiens, UniProt P10635); experiment: Inhibition of CYP2D6 (unknown origin); type: ADME
Chain of Cytochrome P450 2D6 (P10635 whole entry): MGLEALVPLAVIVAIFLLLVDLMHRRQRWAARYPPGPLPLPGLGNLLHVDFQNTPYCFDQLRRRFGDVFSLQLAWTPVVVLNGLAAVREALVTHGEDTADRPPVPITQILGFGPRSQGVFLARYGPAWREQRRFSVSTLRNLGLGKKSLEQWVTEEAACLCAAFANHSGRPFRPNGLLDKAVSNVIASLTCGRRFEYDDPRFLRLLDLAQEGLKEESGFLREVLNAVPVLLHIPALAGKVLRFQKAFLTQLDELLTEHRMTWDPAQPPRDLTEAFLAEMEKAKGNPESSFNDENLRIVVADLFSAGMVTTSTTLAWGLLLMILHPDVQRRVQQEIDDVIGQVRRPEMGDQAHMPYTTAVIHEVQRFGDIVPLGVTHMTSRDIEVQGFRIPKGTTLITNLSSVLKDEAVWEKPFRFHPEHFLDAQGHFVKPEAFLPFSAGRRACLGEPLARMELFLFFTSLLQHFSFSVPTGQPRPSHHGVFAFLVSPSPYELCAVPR

[20] = tested on: Staphylococcus aureus; experiment: Antibacterial activity against methicillin-resistant Staphylococcus aureus USA300 by CLSI method; type: functional
[21] = molecular target: CYP2B6 (Homo sapiens, UniProt P20813); experiment: Inhibition of CYP2B6 (unknown origin) at 10 uM relative to control; type: ADME
[22] = tested on: Staphylococcus aureus; experiment: Antibacterial activity against methicillin-resistant Staphylococcus aureus ATCC 33591 infected in iv dosed CD1 mouse model of septicemia assessed as mouse survival at 1 to 10 mg/kg, iv administered 0.5 to 3.5 hrs post injection measured for 7 days relative to control; type: functional; conditions: dose 1-10 mg/kg, time 7 day
Method in brief: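 Female CD-1 mice (18–20 g), in groups of six, were infected IP with 1.3 × 10^8 CFU MRSA ATCC 33591 suspended in 8% hog gastric mucin (pH 7.5). Compound was given as the methanesulfonate salt in 5% DMSO/water for injection, by IV tail vein at 0.5, 1.5, 2.5 and 3.5 h post infection. Dose levels were 1, 5, 10, 25 and 50 mg/kg/dose. Survival was followed for 7 days against untreated infection controls.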

[23] = molecular target: T1, DNA gyrase (Staphylococcus aureus); experiment: Inhibition of Staphylococcus aureus DNA Gyrase assessed as reduction in supercoiling pBR322 DNA by measuring induction of double strand breaks by ethidium bromide staining based agarose gel electrophoresis; type: protein-complex assay; conditions: dose 1-100 µM; method in brief: as §2
[24] = Metabolic stability in CD1 mouse microsomes assessed as half life; type: ADME, Microsome
[25] = Clearance in ICR (CD-1) mouse at 10 mg/kg, iv measured up to 1440 mins by LC-MS/MS analysis; type: ADME, organism-based; conditions: in vivo; method in brief: as §1
[26] = Permeability of the compound from basolateral to apical side in human Caco-2 cells; type: ADME, cell-based; conditions: read-out: permeability
Method in brief: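 Run at RTI International. Covers plasma protein binding (mouse, human; percent free), CACO-2 permeability and efflux, and microsomal stability (mouse and human microsomes) giving half-life.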

[27] = Permeability of the compound from apical to basolateral side in human Caco-2 cells; type: ADME, cell-based; conditions: read-out: permeability
[28] = tested on: Staphylococcus aureus; experiment: Antibacterial activity against cystic fibrosis isolate Staphylococcus aureus by CLSI method; type: functional
[29] = tested on: Klebsiella pneumoniae; experiment: Antibacterial activity against Klebsiella pneumoniae isolates by CLSI method; type: functional
[30] = tested on: HeLa; experiment: Cytotoxicity against human HeLa cells; type: cell-based
Method in brief: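 THP-1, HepG2 and HeLa cells were exposed to compound from 128 to 0.0625 μg/mL. IC50 was obtained by nonlinear regression of the inhibition curves.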

[31] = molecular target: Cytochrome P450 2C8 (Homo sapiens, UniProt P10632); experiment: Inhibition of CYP2C8 (unknown origin); type: ADME

With `COc1ccc2ncc(F)c(C[C@H](O)[C@H]3OC[C@H](NCc4cc5c(nn4)OCCS5)CO3)c2n1` the inhibition at 100 µM [1] was less than 25%, the AUC(0-t) at 24 h [2] was 5910 ng·h/mL and the IC50 [3] was 3.5 µM. For the same compound, the inhibition at 100 µM [4] was less than 25%, the MIC [5] was 0.125 µg/mL (≈ 0.255 µM) and the inhibition at 100 µM [6] was less than 25%. The IC50 [7] was 202 µM, the inhibition at 10 µM [8] was greater than 50% and the Activity [9] was “Dose-Dependent Effect”. For the same compound, the IC50 [10] was 0.22 µM, the Activity [11] was less than 25% and the MIC50 [12] was greater than 64 µg/mL. For the same compound, the inhibition [13] was greater than 45%, the IC50 [14] was greater than 10 µM and the IC50 [15] was greater than 10 µM. It also gave a Cmax [16] of 7020 ng/mL, an inhibition at 10 µM [17] greater than 50% and an inhibition at 100 µM [18] of less than 25%. It also gave an IC50 [19] greater than 10 µM, an MIC [20] of 0.25 µg/mL (≈ 0.511 µM) and an inhibition at 10 µM [21] greater than 50%. For the same compound, the Survival [22] was greater than 50%, the Activity [23] was “Dose-Dependent Effect” and the half-life [24] was 52 min. It also gave a clearance [25] of 69 mL/min/kg, a Papp B→A [26] of 81.2 ×10⁻⁶ cm/s and a Papp A→B [27] of 5.68 ×10⁻⁶ cm/s. It also gave an MIC [28] of 0.125 µg/mL (≈ 0.255 µM), an MIC50 [29] greater than 64 µg/mL and an IC50 [30] greater than 125 µM. The IC50 [31] was greater than 10 µM.
